The subject of data set [1] is A-375. Put plainly: cells. Conditions: Homo sapiens, A-375, 72 h.
In data set [2] the target is Dual specificity mitogen-activated protein kinase kinase; MEK1/2 (Homo sapiens, UniProt P36507+Q02750). Put plainly: Inhibition of MEK (unknown origin).
Data set [3] addresses GTPase KRas (Homo sapiens, UniProt P01116, G13D). Put plainly: Inhibition of KRAS G13D mutant in human HCT116 cells assessed as inhibition of ERK phosphorylation by ELISA. Type of data set: cell-based, HCT-116. The method, boiled down:
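HCT116 cells (KRAS G13D, BRAF WT; RAF signalling via CRAF) were treated with compound, and the change in cellular phospho-ERK was measured. IC50 was taken as the concentration inhibiting phospho-ERK.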
(ELISA stands for enzyme-linked immunosorbent assay.)

Data set [4] deals with RAF proto-oncogene serine/threonine-protein kinase (Homo sapiens, UniProt P04049). Put plainly: Inhibition of wild type CRAF (unknown origin) assessed as ADP formation measured for 5 hrs by pyruvate kinase/lactate dehydrogenase coupled assay in presence of ATP, MEK1, PEP, NADH.
The target in data set [5] is Vascular endothelial growth factor receptor 2 (Homo sapiens, UniProt P35968). Put plainly: Inhibition of KDR (unknown origin).
The target of data set [6] is T1, Serine/threonine-protein kinase B-raf (Homo sapiens, UniProt P15056, V600E). Briefly: Inhibition of BRAF V600E mutant in human A375 cells assessed as inhibition of ERK phosphorylation measured after 72 hrs by ELISA assay. Format: cell-based, A-375.
The nature of data set [7]: Clearance in iv dosed rat administered as suspension. Format: ADME, organism-based. Conditions: in vivo.
Data set [8] concerns the target T1, Serine/threonine-protein kinase B-raf. Put plainly: Inhibition of recombinant BRAF V600E mutant (unknown origin) assessed as ADP formation measured for 5 hrs by pyruvate kinase/lactate dehydrogenase coupled assay in presence of ATP, MEK1, NADH.
Data set [9] addresses Serine/threonine-protein kinase B-raf (Homo sapiens, UniProt P15056). Briefly: Inhibition of wild type BRAF (unknown origin) assessed as ADP formation measured for 5 hrs by pyruvate kinase/lactate dehydrogenase coupled assay in presence of ATP, MEK1, NADH.
The test system of data set [10] is HCT-116. Briefly: cells. The following applies: Homo sapiens, HCT-116, 67 h.
Data set [11] in a line: Oral bioavailability in rat administered as suspension. Format: ADME, organism-based. Conditions: in vivo.
The target in data set [12] is Serine/threonine-protein kinase A-Raf (Homo sapiens, UniProt P10398). Briefly: Competitive binding affinity to ARAF in human A375 cells after 15 mins in presence of ATP analogue. Format: cell-based, A-375.
A short description of data set [13]: Paradoxical activation of RAS/RAF/MEK signaling pathway in human HCT116 cells expressing wild type BRAF assessed as ERK phosphorylation at 0.34 to 20000 nM. Format: cell-based. The following applies: HCT-116.
A short description of data set [14]: Oral bioavailability in dog administered as suspension. Type of data set: ADME, organism-based, Canis lupus familiaris. Conditions: in vivo.
Data set [15] concerns Mus musculus. Put plainly: In vivo inhibition of BRAF V600E mutant in human A375 cells xenografted in po dosed athymic nu/nu mouse assessed as inhibition of ERK phosphorylation after 2 hrs by ELISA. Type of data set: functional. Conditions: A-375, po. For orientation: Xenograft models place foreign cells or tissue in a host animal.
A short description of data set [16]: Solubility of the compound in simulated fasted intestinal fluid. Format: ADME.
The species entered for data set [17] is Canis familiaris. Briefly: Toxicity in dog assessed as skeletal muscle degeneration. Format: organism-based, Canis lupus familiaris. Conditions: in vivo.
For data set [18], the species on record is Rattus norvegicus. Briefly: Toxicity in rat assessed as inflammation. Type of data set: organism-based. The following applies: in vivo.
Data set [19] in a line: Solubility of the compound in simulated fed intestinal fluid. Type of data set: ADME.
The species named for data set [20] is Canis familiaris. Put plainly: Toxicity in dog assessed as bone marrow hypocellularity. Type of data set: organism-based, Canis lupus familiaris. The following applies: in vivo.
Data set [21] is filed under the species Rattus norvegicus. Put plainly: Toxicity in rat assessed as hyperbilirubinemia. The following applies: in vivo. Type of data set: organism-based.
Data set [22] deals with Mus musculus. Put plainly: Toxicity in athymic nu/nu mouse xenografted with human HT-29 cells assessed as body weight loss at 10 to 20 mg/kg, po bid administered for 28 days. Type of data set: organism-based. Conditions: in vivo, 672 h. A digest of the protocol:
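HT-29 (BRAF V600E) xenograft mice dosed orally for 28 days; body weight loss monitored.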

Data set [23] is described as follows: Clearance in po dosed rat administered as suspension. The following applies: in vivo. Format: ADME, organism-based.
Data set [24] deals with Mus musculus. Put plainly: In vivo inhibition of BRAF V600E mutant in human HT-29 cells xenografted in po dosed athymic nu/nu mouse assessed as inhibition of ERK phosphorylation administered as bid for 28 days by Western blot.
The species entered for data set [25] is Canis familiaris. Put plainly: Toxicity in dog assessed as hyperbilirubinemia. Type of data set: organism-based, Canis lupus familiaris. The following applies: in vivo.
Data set [26] concerns Mus musculus. Briefly: In vivo inhibition of BRAF V600E mutant in human HT-29 cells xenografted in athymic nu/nu mouse assessed as inhibition of ERK phosphorylation at 10 to 20 mg/kg, po bid administered for 28 days by Western blot analysis. Format: functional, organism-based. The method, boiled down:
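HT-29 (BRAF V600E) xenografts in mice, oral dosing for 28 days; after dosing, tumors from individual animals analysed for phospho-ERK by Western blot.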

Data set [27] relates to Mus musculus. Put plainly: In vivo inhibition of BRAF V600E mutant in human A375 cells xenografted in po dosed athymic nu/nu mouse assessed as plasma concentration required to inhibit ERK phosphorylation by 50% after 2 hrs by ELISA. Format: functional, A-375.
Data set [28] is filed under the species Rattus norvegicus. Briefly: Toxicity in rat assessed as bone marrow hypocellularity. Format: organism-based. The following applies: in vivo.
In data set [29] the test system is Mus musculus. Put plainly: In vivo inhibition of BRAF V600E mutant in human A375 cells xenografted in po dosed athymic nu/nu mouse assessed as plasma concentration required to inhibit ERK phosphorylation by 80% after 2 hrs by ELISA. Format: functional, A-375.
The nature of data set [30]: Clearance in po dosed dog administered as suspension. Format: ADME, organism-based, Canis lupus familiaris. Conditions: in vivo.
For data set [31], the species on record is Rattus norvegicus. Put plainly: Toxicity in rat assessed as skeletal muscle degeneration. Format: organism-based. Conditions: in vivo.
For data set [32], the species on record is Canis familiaris. Briefly: Toxicity in dog assessed as inflammation. Type of data set: organism-based, Canis lupus familiaris. Conditions: in vivo.

Consider 11 molecules from ChEMBL document CHEMBL3576847, “Discovery of 1-(3,3-dimethylbutyl)-3-(2-fluoro-4-methyl-5-(7-methyl-2-(methylamino)pyrido[2,3-d]pyrimidin-6-yl)phenyl)urea (LY3009120) as a pan-RAF inhibitor with minimal paradoxical activation and activity against BRAF or RAS mutant tumor cells” (J Med Chem, 2015).

Converted amounts (≈) assume the structure as drawn. The source made the active and inactive calls. The calls are words filed in the database; no cut-off is given here. Where only a bound is given, the exact number is not on record here.

Chain of GTPase KRas (P01116 whole entry G13D): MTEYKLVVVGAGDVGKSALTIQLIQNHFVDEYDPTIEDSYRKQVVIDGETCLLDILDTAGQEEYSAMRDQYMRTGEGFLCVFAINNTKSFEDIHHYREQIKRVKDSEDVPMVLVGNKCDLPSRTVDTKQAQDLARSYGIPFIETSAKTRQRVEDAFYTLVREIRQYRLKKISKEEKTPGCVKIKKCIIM
Chain of Vascular endothelial growth factor receptor 2 (P35968 whole entry): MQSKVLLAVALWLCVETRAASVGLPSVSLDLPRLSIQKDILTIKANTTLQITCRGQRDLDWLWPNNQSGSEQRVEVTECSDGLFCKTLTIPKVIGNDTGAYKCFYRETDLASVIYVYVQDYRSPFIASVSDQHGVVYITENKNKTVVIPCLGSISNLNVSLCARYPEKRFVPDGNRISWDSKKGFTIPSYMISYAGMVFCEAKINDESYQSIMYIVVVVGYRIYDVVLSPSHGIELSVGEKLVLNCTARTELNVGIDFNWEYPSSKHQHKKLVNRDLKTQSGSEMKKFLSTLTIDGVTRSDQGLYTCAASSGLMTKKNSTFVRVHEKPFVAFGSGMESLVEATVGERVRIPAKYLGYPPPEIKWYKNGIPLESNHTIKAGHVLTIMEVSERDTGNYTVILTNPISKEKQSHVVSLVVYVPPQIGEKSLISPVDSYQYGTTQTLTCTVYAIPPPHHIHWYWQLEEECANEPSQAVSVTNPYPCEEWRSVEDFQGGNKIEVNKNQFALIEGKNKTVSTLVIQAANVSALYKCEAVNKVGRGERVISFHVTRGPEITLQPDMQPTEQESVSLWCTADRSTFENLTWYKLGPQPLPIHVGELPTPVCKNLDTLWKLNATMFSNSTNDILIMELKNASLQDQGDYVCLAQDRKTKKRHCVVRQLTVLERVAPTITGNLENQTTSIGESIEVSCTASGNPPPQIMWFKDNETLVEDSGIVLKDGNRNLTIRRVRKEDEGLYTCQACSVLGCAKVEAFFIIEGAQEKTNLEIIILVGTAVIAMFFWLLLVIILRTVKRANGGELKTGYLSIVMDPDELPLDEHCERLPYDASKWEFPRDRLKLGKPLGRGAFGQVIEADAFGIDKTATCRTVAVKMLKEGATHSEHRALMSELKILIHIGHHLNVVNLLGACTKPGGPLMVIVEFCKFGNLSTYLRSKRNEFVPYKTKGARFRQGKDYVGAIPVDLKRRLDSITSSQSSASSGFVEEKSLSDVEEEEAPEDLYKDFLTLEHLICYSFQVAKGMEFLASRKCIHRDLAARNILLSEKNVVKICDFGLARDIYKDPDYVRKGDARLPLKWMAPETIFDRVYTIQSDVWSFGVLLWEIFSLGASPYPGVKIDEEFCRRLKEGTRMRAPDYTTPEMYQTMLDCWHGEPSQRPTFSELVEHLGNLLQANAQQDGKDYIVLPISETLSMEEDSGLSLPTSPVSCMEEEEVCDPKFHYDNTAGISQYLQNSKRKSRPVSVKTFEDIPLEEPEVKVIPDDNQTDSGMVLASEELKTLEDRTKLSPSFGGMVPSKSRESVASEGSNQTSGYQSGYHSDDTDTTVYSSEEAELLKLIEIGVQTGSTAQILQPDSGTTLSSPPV
Chain of Serine/threonine-protein kinase B-raf (Homo sapiens, UniProt P15056) (P15056 whole entry): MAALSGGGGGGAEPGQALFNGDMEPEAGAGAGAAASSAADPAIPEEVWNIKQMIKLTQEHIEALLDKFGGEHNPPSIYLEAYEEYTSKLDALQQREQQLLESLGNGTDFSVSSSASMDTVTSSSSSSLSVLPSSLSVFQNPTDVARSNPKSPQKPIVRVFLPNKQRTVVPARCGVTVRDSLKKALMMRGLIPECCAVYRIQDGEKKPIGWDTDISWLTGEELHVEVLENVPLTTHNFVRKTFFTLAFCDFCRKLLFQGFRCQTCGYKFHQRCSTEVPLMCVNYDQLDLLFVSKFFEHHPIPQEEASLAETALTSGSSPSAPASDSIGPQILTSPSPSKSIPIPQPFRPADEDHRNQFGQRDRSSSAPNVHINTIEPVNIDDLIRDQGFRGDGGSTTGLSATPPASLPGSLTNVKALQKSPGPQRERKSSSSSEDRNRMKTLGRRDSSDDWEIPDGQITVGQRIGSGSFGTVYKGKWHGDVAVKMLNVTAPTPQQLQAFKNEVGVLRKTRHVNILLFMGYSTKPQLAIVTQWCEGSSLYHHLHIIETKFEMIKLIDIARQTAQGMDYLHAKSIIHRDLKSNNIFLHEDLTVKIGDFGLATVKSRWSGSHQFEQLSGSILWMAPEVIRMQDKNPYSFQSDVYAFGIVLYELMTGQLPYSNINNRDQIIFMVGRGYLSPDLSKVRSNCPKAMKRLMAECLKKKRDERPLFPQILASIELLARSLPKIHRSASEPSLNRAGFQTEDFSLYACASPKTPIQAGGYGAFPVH
Chain of RAF proto-oncogene serine/threonine-protein kinase (P04049 whole entry): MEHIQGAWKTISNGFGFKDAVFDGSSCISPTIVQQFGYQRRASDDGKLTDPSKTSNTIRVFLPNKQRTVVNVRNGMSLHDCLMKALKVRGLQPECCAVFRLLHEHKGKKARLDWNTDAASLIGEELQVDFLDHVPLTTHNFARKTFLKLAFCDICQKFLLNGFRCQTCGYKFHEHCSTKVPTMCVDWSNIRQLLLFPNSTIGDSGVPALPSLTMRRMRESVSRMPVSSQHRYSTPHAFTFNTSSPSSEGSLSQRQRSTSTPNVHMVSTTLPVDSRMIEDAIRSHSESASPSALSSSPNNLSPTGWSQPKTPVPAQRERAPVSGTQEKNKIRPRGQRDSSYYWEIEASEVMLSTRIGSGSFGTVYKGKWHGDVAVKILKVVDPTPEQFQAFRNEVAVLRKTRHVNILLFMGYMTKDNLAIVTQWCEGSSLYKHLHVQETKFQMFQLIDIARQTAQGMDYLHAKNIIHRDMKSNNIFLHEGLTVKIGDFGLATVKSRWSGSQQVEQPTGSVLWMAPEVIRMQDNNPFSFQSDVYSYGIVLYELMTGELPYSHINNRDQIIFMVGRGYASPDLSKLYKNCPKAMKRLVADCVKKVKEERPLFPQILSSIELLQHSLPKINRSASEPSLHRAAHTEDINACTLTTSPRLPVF
T1 sequence (P15056 2-766 V600E limits assumed): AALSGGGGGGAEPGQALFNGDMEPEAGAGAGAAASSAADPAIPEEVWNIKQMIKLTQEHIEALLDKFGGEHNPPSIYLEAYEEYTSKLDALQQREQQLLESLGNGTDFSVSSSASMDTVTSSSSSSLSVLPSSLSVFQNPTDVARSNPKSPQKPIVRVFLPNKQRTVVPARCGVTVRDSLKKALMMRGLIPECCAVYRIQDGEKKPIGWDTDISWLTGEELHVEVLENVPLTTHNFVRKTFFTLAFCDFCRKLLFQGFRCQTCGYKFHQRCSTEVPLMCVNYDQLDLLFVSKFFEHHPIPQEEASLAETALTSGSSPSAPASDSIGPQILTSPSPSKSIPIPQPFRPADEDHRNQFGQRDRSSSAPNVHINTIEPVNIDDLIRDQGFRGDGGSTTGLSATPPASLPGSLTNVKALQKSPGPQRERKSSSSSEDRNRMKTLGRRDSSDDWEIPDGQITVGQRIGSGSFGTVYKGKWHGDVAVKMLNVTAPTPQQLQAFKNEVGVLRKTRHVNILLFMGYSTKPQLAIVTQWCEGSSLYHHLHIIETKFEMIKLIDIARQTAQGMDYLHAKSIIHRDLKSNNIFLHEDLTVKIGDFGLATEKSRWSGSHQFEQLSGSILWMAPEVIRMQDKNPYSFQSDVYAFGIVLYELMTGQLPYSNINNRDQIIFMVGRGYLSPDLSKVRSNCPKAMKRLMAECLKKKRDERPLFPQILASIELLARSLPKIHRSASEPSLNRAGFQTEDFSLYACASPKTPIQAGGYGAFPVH
Chain of Serine/threonine-protein kinase A-Raf (P10398 whole entry): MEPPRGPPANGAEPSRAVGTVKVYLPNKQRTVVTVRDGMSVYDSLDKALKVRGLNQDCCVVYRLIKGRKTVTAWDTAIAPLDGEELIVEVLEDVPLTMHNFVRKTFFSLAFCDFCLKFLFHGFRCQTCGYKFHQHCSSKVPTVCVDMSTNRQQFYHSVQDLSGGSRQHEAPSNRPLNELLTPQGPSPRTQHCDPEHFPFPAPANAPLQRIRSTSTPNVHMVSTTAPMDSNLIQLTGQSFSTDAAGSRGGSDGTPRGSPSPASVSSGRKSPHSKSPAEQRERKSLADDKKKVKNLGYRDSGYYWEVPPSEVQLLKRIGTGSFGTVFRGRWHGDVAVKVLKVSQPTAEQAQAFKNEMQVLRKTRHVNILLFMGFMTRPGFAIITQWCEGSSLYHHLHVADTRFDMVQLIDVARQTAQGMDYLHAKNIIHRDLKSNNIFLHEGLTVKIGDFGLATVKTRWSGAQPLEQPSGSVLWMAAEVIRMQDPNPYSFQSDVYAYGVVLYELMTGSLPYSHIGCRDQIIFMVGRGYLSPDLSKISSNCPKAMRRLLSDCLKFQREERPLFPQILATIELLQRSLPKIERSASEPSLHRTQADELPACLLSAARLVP

With `CNc1cc2nc(C)c(-c3cc(NC(=O)NCCC(C)(C)C)c(F)cc3C)cc2cn1`, the half-inhibitory concentration (IC50) – broadly, the point on the concentration scale where inhibition reaches its midpoint – in data set [1] is 11 nM; in data set [2], 5900 nM; in [3], 120 nM; in data set [4], 5.6 nM; in data set [5] it was 170 nM; in [6], 47 nM. Moreover, the IC50 was determined as 18 nM in data set [8], 28 nM in data set [9] and 320 nM in data set [10]. Besides, in [7], the clearance – broadly, a measure of how efficiently the substance is removed, as volume per time – turned out to be 3.36 mL/min/kg. Also, the bioavailability (commonly dose-corrected exposure relative to a reference, in per cent) in [11] stood at 30%.

Take `CNc1ncc2cc(-c3ccc(F)c(NC(=O)NCCC(C)(C)C)c3)c(C)nc2n1`: the half-inhibitory concentration (IC50) in data set [1] was 26 nM; in data set [2] it was more than 20000 nM; in data set [3] it was 48 nM; in [4], 2.8 nM; in data set [5] it was 750 nM; in data set [6] it was 110 nM. Besides, the IC50 was 7.6 nM in data set [8], 18 nM in [9] and 280 nM in data set [10].

As to `CNc1ncc2cc(-c3cc(NC(=O)NCCC(C)(C)C)c(F)cc3C)cnc2n1`, the IC50 is 18 nM in data set [1]; more than 20000 nM in data set [2]; 16 nM in [3]; 1.2 nM in [4]; 1900 nM in data set [5]; 27 nM in data set [6]. Further, the IC50 in data set [8] was 2 nM; in data set [9] it was 4.4 nM; in [10], 110 nM.

Turning to `CNc1cc2nc(C)c(-c3cc(NC(=O)NCCC(C)(C)C)ccc3C)cc2cn1`, the IC50 was 35 nM in data set [1]; more than 20000 nM in [2]; 270 nM in data set [3]; 6.7 nM in [4]; 140 nM in data set [6]; 4.3 nM in [8]. The IC50 in [9] stood at 27 nM; in data set [10] it was 510 nM.

Turning to `CCCS(=O)(=O)Nc1ccc(F)c(C(=O)c2c[nH]c3ncc(-c4ccc(Cl)cc4)cc23)c1F` [VEMURAFENIB], the IC50 is 170 nM in data set [1]; 1500 nM in data set [2]; 16600 nM in [3]; 950 nM in data set [12]; 360 nM in [5]; more than 10000 nM in data set [10]. For the same molecule, the result in [13] was Active.

Regarding `CCn1c(=O)c(-c2ccc(F)c(NC(=O)Nc3cc(C(C)(C)C)no3)c2)cc2cnc(NC)cc21`, the IC50 in [1] came out at 56 nM; in data set [2], 4000 nM; in data set [3], 91 nM; in data set [4] it was 2.9 nM; in data set [5], 1.9 nM; in data set [6] it was 96 nM. The IC50 in data set [8] was 1.2 nM; in [9] it was 10 nM; in data set [10], 160 nM. The bioavailability in [14] was 69%; in data set [11] it was 28%. Moreover, the ED50 (usually the dose at which the effect has come halfway, by size or by number of responders) in data set [15] amounted to 10.4 mg/kg. Further, the ED80 in data set [15] stood at 20.5 mg/kg. The solubility (as a rule, the dissolved amount per volume that the medium holds) in data set [16] was 41 µg/mL (≈ 85.7 µM); in [19] it was 310 µg/mL (≈ 648 µM). Also, the Activity result is given as “Toxic” in data set [17]; “Toxic” in [18]; “Toxic” in data set [20]; “Toxic” in [21]; “Non-toxic” in [22]; “Toxic” in data set [25]. Moreover, the Activity entry in data set [28], in data set [31] and in [32] was “Toxic” each time. Besides, the CL/F – broadly, the apparent clearance, not corrected for the fraction that reaches the circulation – in [23] amounted to 13 mL/min/kg; in [30] it was 14 mL/min/kg. In data set [24], the inhibition result was “Dose-dependent effect”. Also, the inhibition result in [26] is “Active”. The INH in data set [27] was 167 ng/mL; in data set [29], 843 ng/mL.

Turning to `CNc1cc2nc(C)c(-c3ccc(F)c(NC(=O)NCCC(C)(C)C)c3)cc2cn1`, the IC50 in data set [1] was 40 nM; in data set [2] it was more than 20000 nM; in data set [3], 46 nM; in [4], 1.6 nM; in data set [5], 33 nM; in [6], 82 nM. Also, the IC50 in [8] came to 3 nM; in [9], 8.4 nM; in [10] it was 160 nM.

In the case of `Cc1cc(F)c(NC(=O)NCCC(C)(C)C)cc1-c1cc2cnc(N)nc2nc1C`, the IC50 stood at 33 nM in data set [1], 540 nM in [5], 7.9 nM in [8] and 190 nM in data set [10].

With `CNc1cc2c(cn1)cc(-c1ccc(F)c(NC(=O)Nc3cc(C(C)(C)C)no3)c1)c(=O)n2[C@H]1CCOC1`, the IC50 was 6.1 nM in data set [1]; 2900 nM in data set [2]; 57 nM in data set [3]; 3.1 nM in data set [4]; 0.46 nM in [5]; 6.8 nM in data set [6]. Further, the IC50 stood at 1 nM in data set [8], 18 nM in data set [9] and 32 nM in [10]. For the same molecule, the bioavailability in data set [14] and in data set [11] was less than 10% throughout. Moreover, the solubility in data set [16] was 1 µg/mL (≈ 1.92 µM); in data set [19], 2 µg/mL (≈ 3.84 µM). Besides, the CL/F in data set [23] amounted to 50 mL/min/kg; in [30] it was 6 mL/min/kg.

`CC(C)(C)c1nc(-c2cccc(NS(=O)(=O)c3c(F)cccc3F)c2F)c(-c2ccnc(N)n2)s1` [DABRAFENIB]: the IC50 in data set [3] came to 5880 nM; in data set [12] it was 26 nM.

Regarding `CCn1c(=O)c(-c2cc(NC(=O)NCCC(C)(C)C)c(F)cc2C)cc2cnc(NC)cc21`, the IC50 in [1] amounted to 34 nM; in [2], 2500 nM; in [3], 120 nM; in [4], 5.2 nM; in data set [5], 25 nM; in data set [6], 40 nM. In addition, the values for the IC50 in data set [8], in data set [9] and in data set [10] were 4.2 nM, 11 nM and 130 nM, respectively.
